Source: ChEMBL document CHEMBL1148304, “Discovery of embelin as a cell-permeable, small-molecular weight inhibitor of XIAP through structure-based computational screening of a traditional herbal medicine three-dimensional structure database” (J Med Chem, 2004)
“And” between values parts separate entries of the source, which are not always exact repeats. Identical values can stand only once. Where a SMILES comes first, the peptide text is derived from it. The star is where a group is joined. X1 = O=C(ON1C(=O)CCC1=O)c1cccc(-c2c3ccc(=O)cc-3oc3cc(O)ccc23)c1C(=O)*

How the values were obtained:
PC-3 [1] = experiment: Induction of apoptosis by embelin in PC-3 prostate cancer cells at a concentration of 50 uM for 48 h; format: functional, Homo sapiens
How it was run: (§1)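 PC-3 cells, 1 × 10^6 per well, treated in triplicate with compound for 48 h, trypsinized, PBS-washed, stained with Annexin V-FITC plus propidium iodide; flow cytometry, reported as % Annexin V-FITC-positive apoptotic cells; three separate experiments.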

PC-3 [2] = experiment: Percent of PC-3 cells stained for activated caspase-9 after incubation with 20 uM of compound for 42h; format: functional, Homo sapiens
How it was run: (§2)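 PC-3 cells seeded 1 × 10^6 per well, exposed to compound or DMSO vehicle for 42 h; parallel control had pan-caspase inhibitor Z-VAD-FMK added 5 min before compound. Cells in complete medium labeled with Red-LEHD-FMK 0.5 h at 37 °C, 5% CO2, washed; active caspase-9 scored by flow cytometry in PI channel as % positive cells.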

PC-3 [3] = experiment: Activation of caspase-9 by embelin in PC-3 prostate cancer cells at a concentration of 20 uM; format: functional, Homo sapiens; how it was run: as §2
Jurkat [4] = experiment: Induction of apoptosis by etoposide in Jurkat vec cells at a dose of 2.5 uM for 72 h; format: functional, Homo sapiens
How it was run: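 Stably vector-transfected Jurkat cells exposed to etoposide 2.5 µM for 72 h in the cell growth assay; reported as % of cells killed.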

PC-3 [5] = experiment: Percent of PC-3 cells stained for activated caspase-9 after incubation with 40 uM of compound for 42h; format: functional, Homo sapiens; how it was run: as §2
PC-3 [6] = experiment: Percent of PC-3 cells underwent apoptosis after incubation with 25 uM of compound for 48 hr; format: functional, Homo sapiens; how it was run: as §1
PrEC [7] = experiment: Inhibitory concentration of compound against growth of PrEC cells in vitro; format: functional, cell-based; details: Homo sapiens
How it was run: (§3)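 WST-1 growth assay: 5000 cells/well in medium with 10% FBS, serial compound concentrations in triplicate for 4–5 days (five days per legend); WST-1 added 1–3 h at 37 °C, absorbance 450 nm corrected at 650 nm. Growth as % of vehicle-control absorbance; IC50 by sigmoid curve fit; experiment repeated three times.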

Jurkat [8] = experiment: Inhibitory concentration of compound against Jurkat-Vec cells; format: functional, cell-based; details: Homo sapiens
How it was run: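 Stably vector-transfected Jurkat T cells kept in RPMI 1640 with 10% fetal calf serum and 1 µg/mL puromycin; growth read by WST-1 as for prostate lines: 5000 cells/well, triplicate concentrations, 4–5 days, absorbance 450/650 nm versus vehicle control, IC50 from sigmoid fit.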

LNCaP [9] = experiment: Compound was tested for inhibition of LnCap prostate cancer cells; format: functional, cell-based; details: Homo sapiens; how it was run: as §3
PrEC [10] = experiment: Selectivity in normal human prostate epithelial cells (PrEC); format: functional, cell-based; how it was run: as §3
PC-3 [11] = experiment: Activation of caspase-9 by embelin in PC-3 prostate cancer cells at a concentration of 40 uM; format: functional, Homo sapiens; how it was run: as §2
[12] = molecular target: T1, E3 ubiquitin-protein ligase XIAP (Homo sapiens, UniProt P98170); experiment: Compound was tested for inhibitory activity towards XIAP BIR3 protein
T1 sequence (P98170 whole entry): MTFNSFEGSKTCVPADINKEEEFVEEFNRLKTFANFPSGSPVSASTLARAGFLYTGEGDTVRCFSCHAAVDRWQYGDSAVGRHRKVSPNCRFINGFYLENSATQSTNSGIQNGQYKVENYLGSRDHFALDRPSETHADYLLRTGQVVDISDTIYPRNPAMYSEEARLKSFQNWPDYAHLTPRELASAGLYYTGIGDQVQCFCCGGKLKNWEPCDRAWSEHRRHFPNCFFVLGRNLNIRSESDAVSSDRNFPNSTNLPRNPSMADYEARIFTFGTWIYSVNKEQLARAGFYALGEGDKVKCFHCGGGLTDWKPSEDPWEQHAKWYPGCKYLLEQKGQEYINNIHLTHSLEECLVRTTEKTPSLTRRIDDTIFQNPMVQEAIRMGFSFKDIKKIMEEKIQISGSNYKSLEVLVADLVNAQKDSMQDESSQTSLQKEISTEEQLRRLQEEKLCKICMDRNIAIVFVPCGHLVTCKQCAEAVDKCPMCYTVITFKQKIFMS

PC-3 [13] = experiment: Induction of apoptosis by embelin in PC-3 prostate cancer cells at a concentration of 25 uM for 48 h; format: functional, Homo sapiens; how it was run: as §1
PC-3 [14] = experiment: Inhibitory concentration of compound against growth of PC-3 cells in vitro; format: functional, cell-based; details: Homo sapiens; how it was run: as §3
LNCaP [15] = experiment: Inhibitory concentration of compound against growth of LNCaP cells in vitro; format: functional, cell-based; details: Homo sapiens; how it was run: as §3
WI-38 = experiment: Inhibitory concentration of compound against growth of WI-38 cells in vitro; format: functional, cell-based; details: Homo sapiens; how it was run: as §3
PC-3 [16] = experiment: Compound was tested for inhibition of PC-3 prostate cancer cells; format: functional, cell-based; details: Homo sapiens; how it was run: as §3
WI-38 5000 = experiment: Selectivity in normal human fibroblast cell line, WI-38 cells; format: functional, cell-based; how it was run: as §3
PC-3 [17] = experiment: Percent of PC-3 cells underwent apoptosis after incubation with 50 uM of compound for 48 hr; format: functional, Homo sapiens; how it was run: as §1
Jurkat [18] = experiment: Percent of Jurkat-XIAP cells killed after 72 hr of 2.5 uM of compound administration; details: human
Jurkat [19] = experiment: Percent of Jurkat-Vec cells killed after 72 hr of 2.5 uM of compound administration; format: cell-based; details: human
How it was run: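 Jurkat T cells stably carrying empty vector, kept in RPMI 1640 with 10% fetal calf serum and 1 µg/mL puromycin at 37 °C, 5% CO2. Cell growth assay at 5000 cells/well in 10% FBS medium, drug added in triplicate for 72 h. WST-1 then added for 1-3 h at 37 °C. Absorbance read at 450 nm, corrected at 650 nm, and compared with vehicle-control wells.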

Jurkat [20] = experiment: Percent of Jurkat-XIAP cells killed after 72 hr of 10 uM of compound administration; details: human
[21] = molecular target: T1, E3 ubiquitin-protein ligase XIAP; experiment: Dissociation constant for XIAP BIR3 protein in FP-based binding assay
[22] = molecular target: T1, E3 ubiquitin-protein ligase XIAP; experiment: Dissociation constant for XIAP BIR3 protein using different binding assay

For `CCCCCCCCCCCC1=C(O)C(=O)C=C(O)C1=O` [EMBELIN], the Induction (PC-3 [1]) was 75%, the Staining (PC-3 [2]) was 33% and the Induction (PC-3 [3]) was 33%. For the same molecule, the Induction (Jurkat [4]) was 94.3% and 59%, the Staining (PC-3 [5]) was 62.1% and the Apoptosis (PC-3 [6]) was 30%. For the same molecule, the IC50 (PrEC [7]) was 20.1 µM, the IC50 (Jurkat [8]) was 20 µM and the IC50 (LNCaP [9]) was 5.7 µM. It also gave an IC50 (PrEC [10]) of 20.1 µM, an Induction (PC-3 [11]) of 62.1% and an IC50 [12] of 4.1 µM. The Induction (PC-3 [13]) was 30%, the IC50 (PC-3 [14]) was 3.7 µM and the IC50 (LNCaP [15]) was 5.7 µM. It also gave an IC50 (WI-38) of 19.3 µM, an IC50 (PC-3 [16]) of 3.7 µM and an IC50 (WI-38 5000) of 19.3 µM. The Apoptosis (PC-3 [17]) was 75%.
In the case of `COc1cc([C@@H]2c3cc4c(cc3[C@@H](O[C@@H]3O[C@@H]5CO[C@@H](C)O[C@H]5[C@H](O)[C@H]3O)[C@H]3COC(=O)[C@H]23)OCO4)cc(OC)c1O` [ETOPOSIDE], the Death (Jurkat [18]) is reported as 59%, the Death (Jurkat [19]) is reported as 94.3% and the Death (Jurkat [20]) is reported as 85%.
With `C[C@H](N)C(=O)N[C@@H](CCCNC(=N)N)C(=O)N1CCC[C@H]1C(=O)N[C@@H](Cc1ccccc1)C(=O)N[C@@H](C)C(=O)N[C@@H](CCC(N)=O)C(=O)N[C@@H](CCCCN)C(=O)O` (H-ARPFAQK-OH) the Kd [21] was 0.038 µM and the Kd [22] was 0.02 µM.
For `C[C@H](N)C(=O)N[C@@H](CCCNC(=N)N)C(=O)N1CCC[C@H]1C(=O)N[C@@H](Cc1ccccc1)C(=O)N[C@@H](C)C(=O)N[C@@H](CCC(N)=O)C(=O)N[C@@H](CCCCNC(=O)c1c(C(=O)ON2C(=O)CCC2=O)cccc1-c1c2ccc(=O)cc-2oc2cc(O)ccc12)C(=O)O` (H-ARPFAQK(X1)-OH), the IC50 [12] was 0.57 µM.
